Experimental data gathered from unrelated publications.
Protocols differ between the studies behind these lines.
Target: Vascular endothelial growth factor receptor 1 (FLT1, Homo sapiens, UniProt P17948)
One construct used (P17948 784-1338, limits assumed): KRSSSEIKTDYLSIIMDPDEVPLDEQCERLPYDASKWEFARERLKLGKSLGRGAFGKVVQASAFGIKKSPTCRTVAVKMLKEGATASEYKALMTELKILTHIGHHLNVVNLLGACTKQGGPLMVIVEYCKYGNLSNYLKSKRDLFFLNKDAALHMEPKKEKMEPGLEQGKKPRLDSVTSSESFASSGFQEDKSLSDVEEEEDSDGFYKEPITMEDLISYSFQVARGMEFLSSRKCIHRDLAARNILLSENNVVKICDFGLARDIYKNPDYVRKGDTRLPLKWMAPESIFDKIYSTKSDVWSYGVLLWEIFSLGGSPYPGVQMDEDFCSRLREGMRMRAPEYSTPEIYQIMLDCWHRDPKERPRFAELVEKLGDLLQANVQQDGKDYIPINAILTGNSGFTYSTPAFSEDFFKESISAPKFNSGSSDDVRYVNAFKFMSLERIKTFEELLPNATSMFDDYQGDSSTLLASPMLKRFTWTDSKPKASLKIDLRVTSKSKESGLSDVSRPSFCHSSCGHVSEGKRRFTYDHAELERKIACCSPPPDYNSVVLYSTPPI

SMILES	effect on	mode	method	concentration	quantity	result
O=C(O)[C@@H]1[C@@H](Cn2nnc3ccccc3c2=O)CC[C@H]1C(=O)c1ccc(OCCC2CCOCC2)cc1	cell-free assay	–	competition with immobilised ligand	1 µM	remaining binding	100%
Cc1ccc(NC(=O)c2ccc(C)c(C(F)(F)F)c2)cc1C#Cc1nn(C2CCC(O)CC2)c2ncnc(N)c12 (stereo not drawn)	cell-free assay	–	–	10 µM	remaining signal	3%
Cc1ccc(-n2nc(C(C)(C)C)cc2NC(=O)Nc2ccc(OCCN3CCOCC3)c3ccccc23)cc1	enzyme activity	inhibitor	–	10 µM	inhibition	96%
CS(=O)(=O)N1CCCC(NC(=O)[C@H](CCC2CCCCC2)NC(=O)c2ccc(CNc3ncnc4c3nnn4-c3ccccc3)cc2)C1 (stereo partly drawn)	cell-free assay	–	competition with immobilised ligand	0.1 µM	remaining binding	86%
CCCS(=O)(=O)Nc1ccc(F)c(C(=O)c2c[nH]c3ncc(-c4ccc(Cl)cc4)cc23)c1F	enzyme activity	inhibitor	–	1 µM	inhibition	< 10%
CNC(=O)c1cc2c(Oc3ccc(NC(=O)C4(C(=O)Nc5ccc(F)cc5)CC4)cc3)ccnc2cc1OC	enzyme activity	inhibitor	radiometric	1 µM	inhibition	106%
CNCc1ccc(-c2cc(-c3nc(-c4ccc(S(=O)(=O)C(C)C)cc4)cnc3N)on2)cc1	enzyme activity	inhibitor	–	0.4 µM	inhibition	50%
CCN(CC)CCNC(=O)c1c(C)[nH]c(/C=C2\C(=O)Nc3ccc(F)cc32)c1C	enzyme activity	inhibitor	–	10 µM	inhibition	102%
CC1CCCN1c1nccc(-c2cnn3ncccc23)n1 (stereo not drawn)	binding	–	–	1 µM	remaining binding	100%
O=C1NC(=O)c2cc(Nc3ccc(F)cc3)c(Nc3ccc(F)cc3)cc21	cell-free assay	–	–	0.5 µM	remaining signal	81.5%
Cc1ccc(Nc2nccc(N(C)c3ccc4c(C)n(C)nc4c3)n2)cc1S(N)(=O)=O	enzyme activity	inhibitor	–	10 µM	inhibition	102%
CCOc1cc(-c2nncn2C)ccc1Nc1ncc2cc(C)nc(NCC(C)(C)C)c2n1	enzyme activity	inhibitor	FRET	1 µM	inhibition	< 15%
COc1cc(Nc2cnc(C#N)c(O[C@H](C)CN(C)C)n2)ncc1-c1cnn(C)c1	enzyme activity	inhibitor	radiometric	10 µM	remaining activity	31%
CCCOc1ccc(OC)c(F)c1C(=O)c1ccc(C(=O)N[C@@H]2CNC[C@H]2NC(=O)c2ccc3[nH]ncc3c2)cc1	enzyme activity	inhibitor	–	10 µM	remaining activity	35%
O=C(N[C@H]1CCCCC/C=C\C2C[C@@]2(C(=O)O)NC(=O)[C@@H]2C[C@@H](Oc3ccncc3)CN2C1=O)OC1CCCC1 (stereo partly drawn)	cell-free assay	–	competition with immobilised ligand	1 µM	remaining binding	100%
CC(C)(C)C(=O)c1sc(NC2CCCCC2)nc1N	enzyme activity	inhibitor	–	10 µM	remaining activity	82%
CCN(CC)c1ccc(C2=NNC(=O)CC2C)cc1[N+](=O)[O-] (stereo not drawn)	enzyme activity	inhibitor	–	10 µM	remaining activity	104%
Cc1ccc(NC(=O)c2ccc(CN3CCN(C)CC3)cc2)cc1Nc1nc(-c2cccnc2)cs1	cell-free assay	–	–	0.5 µM	remaining signal	96.4%
COCCOc1nc(-c2ccc(Cl)nc2)nc2c1CN(C(=O)c1ncn3ccccc13)CC2	cell-free assay	–	competition with immobilised ligand	0.1 µM	remaining binding	87%
Cc1ccc(C(=O)Nc2ccc(CN3CCN(C)CC3)c(C(F)(F)F)c2)cc1C#Cc1cnc2cccnn12	cell-free assay	–	–	23.5 nM	remaining signal	33%
O=C(Nc1cnn(-c2csc(C(=O)NC3COC3)c2)c1)Nc1c(F)cccc1Cl	enzyme activity	inhibitor	–	5 µM	remaining activity	86.1%
CO[C@@H](C)c1c(Nc2ccc([C@@H](N(C)C(=O)C3CCS(=O)(=O)CC3)C(F)(F)F)cc2)cnc2cc(Cl)nn12	cell-free assay	–	competition with immobilised ligand	1 µM	remaining binding	85%
CC(C)(C)c1nc2c(s1)c1nc(N)ncc1c1ccc(NS(=O)(=O)c3c(F)cccc3F)c(F)c12	enzyme activity	inhibitor	radiometric	1 µM	remaining activity	111%
N#CC1(c2ccccn2)CCN(Cc2cc(C(=O)N3CCCC3)c(=O)n3ccccc23)CC1	cell-free assay	–	competition with immobilised ligand	1 µM	remaining binding	100%
Nc1nc(Nc2ccccc2)sc1C(=O)c1c(F)cccc1F	enzyme activity	inhibitor	–	10 µM	remaining activity	17%
C[C@H](c1ccc(F)cc1)N(Cc1cccc(C(=O)O)c1)C(=O)c1cnc2ccccc2c1	cell-free assay	–	competition with immobilised ligand	1 µM	remaining binding	100%
Cc1ccc(C(=O)NCc2ccsc2)cc1C#Cc1cn(C(C)C)c2ncnc(N)c12	enzyme activity	inhibitor	–	1 µM	activity vs control	-1%
COc1cc2nccc(Oc3ccc(NC(=O)c4c5n(n(-c6ccc(F)cc6)c4=O)CCCC5)cc3)c2cc1OC	enzyme activity	inhibitor	–	0.1 µM	inhibition	23%
CS(=O)(=O)NCC[C@H](NC(=O)c1cncc2c1cnn2-c1ccc(F)cc1)c1ccnc(S(C)(=O)=O)c1	cell-free assay	–	competition with immobilised ligand	1 µM	remaining binding	90%
COc1cc2ncnc(Nc3ccc(Oc4ccccc4)c(C)c3C)c2cc1OC	enzyme activity	inhibitor	–	1 µM	inhibition	0%
